Results collected from several papers.
Lines come from different studies, so protocols differ. pEC50, pIC50: −log10 of the molar value. ≈ marks a conversion by molar mass, not a printed value.

| SMILES | target or system | test | test system | setting | endpoint | value |
| --- | --- | --- | --- | --- | --- | --- |
| COc1ccc(Nc2cnnc3cc(-c4cnc(N5CCN(C)CC5)nc4)ccc23)cc1Cl | Leishmania major | parasite growth | – | intracellular, amastigote | pEC50 | < 5.66 |
| CCC(=CCc1c(O)cc2c(c1O)C(=O)C[C@@H](c1ccc(O)cc1)O2)CC | HeLa | cell growth or viability, MTT | – | 100 µM, 48 h | inhibition | 99.5% |
| C[C@@H]1[C@H](O)[C@@H](C)/C=C/C=C/C=C/C=C/C=C/C=C/C=C/[C@H](O[C@@H]2O[C@H](C)[C@@H](O)[C@H](N)[C@@H]2O)C[C@@H]2O[C@](O)(C[C@@H](O)C[C@@H](O)[C@H](O)CC[C@@H](O)C[C@@H](O)CC(=O)O[C@H]1C)C[C@H](O)[C@H]2C(=O)O | Leishmania major | parasite growth, MTT | – | 72 h, promastigote | pIC50 | 5.02 |
| CCC(=CCc1c(O)cc2c(c1O)C(=O)C[C@@H](c1ccccc1O)O2)CC | HeLa | cell growth or viability, MTT | – | 30 µM, 48 h | inhibition | 9.27% |
| CC[C@H]1OC(=O)[C@H](C)[C@@H](O[C@H]2C[C@@](C)(OC)[C@@H](O)[C@H](C)O2)[C@H](C)[C@@H](O[C@@H]2O[C@H](C)C[C@H](N(C)C)[C@H]2O)[C@](C)(O)C[C@@H](C)/C(=N\OCOCCOC)[C@H](C)[C@@H](O)[C@]1(C)O | Enterococcus faecalis | microbial growth | – | clinical isolate | MIC90 | > 128 µg/mL |
| COc1ccc(Nc2cnnc3cc(-c4cnc(N5CCCN(C)CC5)nc4)ccc23)nc1 | Leishmania major | parasite growth | – | intracellular, amastigote | pEC50 | < 4.64 |
| CNC(=S)NN=Cc1ccc(O)c(OC)c1 | Leishmania major | parasite growth | J774.A1 | 72 h, intracellular, amastigote | pIC50 | 3.95 |
| COc1c(N2C[C@@H]3CCCN[C@@H]3C2)c(F)cc2c(=O)c(C(=O)O)cn(C3CC3)c12 | Enterococcus faecalis | microbial growth, broth dilution | – | clinical isolate | MIC50 | 0.5 µg/mL (≈ 1.25 µM) |
